Results from ChEMBL document CHEMBL1122741, “Substituted 5,6-dihydrofuro[3,2-f]-1,2-benzisoxazole-6-carboxylic acids: high-ceiling diuretics with uricosuric activity” (J Med Chem, 1984).
One block for each compound: values may come before it. Active and inactive are the calls of the source. The rule behind the calls is not given here.

Tests used:
Mus musculus [1] = assay: ED6 (natriuretic potency) is the oral dose(mg/kg) required to produce an excretion of 6 milliequivalents of Na+per kilogram during 0-4 hr in male mice (Highest dose tested was 50 mg/kg); format: functional
In short: (§1)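 Male mice, 16-30 g, fed ad libitum beforehand. Compound in 0.2% hydroxypropylmethylcellulose given po at 10 mL/kg, then 0.9% saline po at 3% of body weight. Five mice pooled per metabolism cage, four cages per dose. Combined urine collected 0-4 h and assayed for Na+, K+, Cl-, uric acid as mequiv/kg per cage. ED6 from regression of Na+ against log dose.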

Rattus norvegicus [2] = assay: ED2(natriuretic potency) is the oral dose(mg/kg) required to produce an excretion of 2 milliequivalents of Na+per kilogram during 0-4 hr in female rats (Highest dose tested was 100 mg/kg); Inactive; format: functional, organism-based; parameters: dose 100 mg/kg
In short: (§2)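 Female Sprague-Dawley rats, 175-225 g, on sucrose and water for 18 h, given 5 mg DOCA sc 2 h before dosing. Compound in 0.2% methylcellulose given by gavage at 2 mL/kg, then a 30 mL/kg load of 0.34% NaCl/0.69% KCl. Individual metabolism cages, urine collected 0-4 h for Na+, K+, Cl-. Two-stage two-dose screen at 2 rats/dose, then at least four doses at 4 rats/dose. ED2 taken from regression of Na+ excretion against log dose.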

Canis familiaris [3] = assay: ED5(natriuretic potency) is the oral dose(mg/kg) required to produce an excretion of 5 milliequivalents of Na+per kilogram during 0-6 hr in female dogs (Highest dose tested was 30 mg/kg); format: functional, Canis lupus familiaris
In short: (§3)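 Female dogs, conscious, one oral dose per dog per experiment. Urine collected and centrifuged; venous plasma drawn at each collection time. Samples assayed for Na+, K+, Cl-, urate and glucose by standard methods. Cumulative Na+ output expressed as mequiv/kg over 6 h, at least two dogs/dose. ED5 read from regression of Na+ excretion against log dose.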

Mus musculus [4] = assay: ED6 (natriuretic potency) is the oral dose(mg/kg) required to produce an excretion of 6 milliequivalents of Na+per kilogram during 0-4 hr in male mice (Highest dose tested was 50 mg/kg); Inactive; format: functional, organism-based; parameters: dose 50 mg/kg; in short: as §1
Rattus norvegicus [5] = assay: ED2(natriuretic potency) is the oral dose(mg/kg) required to produce an excretion of 2 milliequivalents of Na+per kilogram during 0-4 hr in female rats (Highest dose tested was 100 mg/kg); format: functional; in short: as §2
Canis familiaris [6] = assay: ED5(natriuretic potency) is the oral dose(mg/kg) required to produce an excretion of 5 milliequivalents of Na+per kilogram during 0-6 hr in female dogs (Highest dose tested was 30 mg/kg); Inactive; format: functional, organism-based; parameters: dose 30 mg/kg; conditions: Canis lupus familiaris; in short: as §3
Mus musculus [7] = assay: Na+ excretion mequiv /kg in saline-loaded mice administered at a dose 10 […] perorally; format: ADME, organism-based; conditions: in vivo, po
In short: (§4)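 Saline-loaded male mice, 16-30 g. Compound po in 0.2% hydroxypropylmethylcellulose at 10 mL/kg, vehicle alone for controls, followed by 0.9% saline po at 3% of body weight. Doses were 0.3-250 mg/kg po. Five mice per metabolism cage, four cages per dose, pooled urine collected for 4 h. Na+ reported as mean ± SEM mequiv/kg; ANOVA with Duncan's test or unpaired t test against control.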

Canis familiaris [8] = organism: Canis familiaris; assay: urate excreted in female dogs during 0-6 hr; format: ADME, organism-based, Canis lupus familiaris; conditions: dog, in vivo
In short: (§5)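 Conscious female dogs dosed at 3 mg/kg po, except one reference at 10 mg/kg, one dose per dog. Urine collected to 6 h and centrifuged; heparinized venous plasma taken at each collection. Na+ and urate measured by standard methods, mean ± SEM over 0-6 h. Compared with vehicle by ANOVA/Duncan's test or unpaired t test.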

Mus musculus [9] = assay: Na+ excretion mequiv /kg in saline-loaded mice administered at a dose 50 […] perorally; format: ADME, organism-based; conditions: in vivo, po; in short: as §4
[10] = urate excreted in 4 Cebus monkey''s during 0-6 hr; format: ADME; conditions: in vivo
In short: (§6)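 Male and female Cebus monkeys, 4-6 per group, fasted for 6 h after dosing, water ad libitum. 20 mg/kg in 0.2% hydroxypropylmethylcellulose at 1.0 mL/kg by nasogastric tube, then water load of 5% body weight. Urine collected in metabolism pans at 2, 6 and 24 h and assayed for uric acid. Urate in mg/kg over 0-6 h, mean ± SEM.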

Canis familiaris [11] = assay: Na+ excretion mequiv /kg in 6 conscious female dogs administered perorally during 0-6 hr; format: ADME, organism-based, Canis lupus familiaris; conditions: dog, in vivo, po; in short: as §5
Mus musculus [12] = assay: Na+ excretion mequiv /kg in saline-loaded mice administered at a dose 2 […] perorally; format: ADME, organism-based; conditions: in vivo, po; in short: as §4
[13] = urate excreted in 6 Cebus monkey''s during 0-6 hr; format: ADME; conditions: in vivo; in short: as §6
Canis familiaris [14] = assay: Na+ excretion mequiv /kg in conscious female dogs administered perorally during 0-6 hr; format: ADME, organism-based, Canis lupus familiaris; conditions: dog, in vivo, po; in short: as §5
Canis familiaris [15] = organism: Canis familiaris; assay: Urate excreted in female dogs during 0-6 hr; format: ADME, organism-based, Canis lupus familiaris; conditions: dog, in vivo; in short: as §5
[16] = Urate excreted in 6 Cebus monkey''s during 0-6 hr; format: ADME; conditions: in vivo; in short: as §6
Mus musculus [17] = assay: Na+ excretion mequiv[…] in saline-loaded mice administered at a dose 10 […] perorally* -significantly different from control(p<0.05) and Duncan's test; format: ADME, organism-based; conditions: in vivo, po; in short: as §4
Mus musculus [18] = assay: Na+ excretion mequiv[…] in saline-loaded mice administered at a dose 10 […] perorally; format: ADME, organism-based; conditions: in vivo, po; in short: as §4
Mus musculus [19] = assay: Na+ excretion mequiv/kg in saline-loaded mice administered at a dose 2 […] perorally; format: ADME, organism-based; conditions: in vivo, po; in short: as §4
Mus musculus [20] = assay: Na+ excretion mequiv/kg in saline-loaded mice administered at a dose 30 […] perorally; format: ADME, organism-based; conditions: in vivo, po; in short: as §4
Mus musculus [21] = assay: Na+ excretion mequiv/kg in saline-loaded mice administered at a dose 3 […] perorally; format: ADME, organism-based; conditions: in vivo, po; in short: as §4
Canis familiaris [22] = assay: Na+ excretion mequiv/kg in 4 conscious female dogs administered perorally during 0-6 hr; format: ADME, organism-based, Canis lupus familiaris; conditions: dog, in vivo, po; in short: as §5
Mus musculus [23] = assay: Na+ excretion mequiv/kg in 4 saline-loaded mice administered at a dose 50 […] perorally; format: ADME, organism-based; conditions: in vivo, po; in short: as §4
Mus musculus [24] = assay: Na+ excretion mequiv/kg in saline-loaded mice administered at a dose 10 […] perorally; format: ADME, organism-based; conditions: in vivo, po; in short: as §4
Canis familiaris [25] = organism: Canis familiaris; assay: urate excreted in 4 female dogs during 0-6 hr; format: ADME, organism-based, Canis lupus familiaris; conditions: dog, in vivo; in short: as §5

Structure (SMILES): OCC1Cc2cc3c(-c4ccccc4F)noc3c(Cl)c2O1 (configuration not stated)
- ED6 (Mus musculus [1]): 30 mg/kg
- ED2 (Rattus norvegicus [2]): inactive
- ED5 (Canis familiaris [3]): 21 mg/kg

Structure (SMILES): O=C(O)C1Cc2cc3c(-c4ccc(O)cc4)noc3c(Cl)c2O1 (configuration not stated)
- ED6 (Mus musculus [4]): inactive
- ED2 (Rattus norvegicus [5]): 190 mg/kg

Structure (SMILES): O=C(O)C1Cc2cc3c(-c4ccccc4F)noc3c(Br)c2O1 (configuration not stated)
- ED6 (Mus musculus [1]): 9.9 mg/kg
- ED2 (Rattus norvegicus [5]): 117.5 mg/kg

Structure (SMILES): CC(C)Cc1noc2c(Cl)c3c(cc12)CC(C(=O)O)O3 (configuration not stated)
- ED6 (Mus musculus [1]): 0.47 mg/kg
- ED5 (Canis familiaris [6]): inactive
- ED2 (Rattus norvegicus [5]): 0.23 mg/kg

Structure (SMILES): CCOC(=O)C1Cc2cc3c(-c4ccccc4F)noc3c(Cl)c2O1 (configuration not stated)
- ED6 (Mus musculus [4]): inactive
- ED2 (Rattus norvegicus [2]): inactive

Structure (SMILES): N#CC1Cc2cc3c(-c4ccccc4F)noc3c(Cl)c2O1 (configuration not stated)
- ED6 (Mus musculus [4]): inactive
- ED2 (Rattus norvegicus [2]): inactive

Structure (SMILES): O=C(O)C1Cc2cc3c(-c4ccccc4F)noc3c(Cl)c2O1 (stereo in doubt; 30) [listing 2 of 2 here]
- ED6 (Mus musculus [4]): inactive
- ED5 (Canis familiaris [6]): inactive

Further lines, with some results ahead:

- Na+ excretion (Mus musculus [7]): 8.2 m equiv kg-1
- Excretion (Canis familiaris [8]): 0.82 mg/kg
- Na+ excretion (Mus musculus [9]): 11.9 m equiv kg-1
- Excretion [10]: 7.08 mg/kg
- Na+ excretion (Canis familiaris [11]): 8.18 m equiv kg-1
- Na+ excretion (Mus musculus [12]): 4.2 m equiv kg-1
Structure (SMILES): O=C(O)C1Cc2cc3c(-c4ccccc4F)noc3c(Cl)c2O1 (stereo in doubt; 15k)
- ED6 (Mus musculus [1]; 50 mg/kg): 4.2 mg/kg
- ED2 (Rattus norvegicus [5]): 40 mg/kg
- ED5 (Canis familiaris [3]; 30 mg/kg): 0.6 mg/kg

- Excretion [13]: 8.34 mg/kg
- Na+ excretion (Mus musculus [7]): 8.1 m equiv kg-1
- Excretion (Canis familiaris [8]): 1.32 mg/kg
- Na+ excretion (Mus musculus [9]): 13.2 m equiv kg-1
- Na+ excretion (Mus musculus [12]): 5.5 m equiv kg-1
- Na+ excretion (Canis familiaris [14]): 7.6 m equiv kg-1
Structure (SMILES): O=C(O)C1Cc2cc3c(-c4ccccc4F)noc3c(Cl)c2O1 (stereo in doubt; 29)
- ED6 (Mus musculus [1]; 50 mg/kg): 2.95 mg/kg
- ED5 (Canis familiaris [3]; 30 mg/kg): 0.71 mg/kg

- Excretion (Canis familiaris [15]): 1.25 mg/kg
- Excretion [16]: 8.32 mg/kg
- Na+ excretion (Mus musculus [7]): 3.2 m equiv kg-1
- Na+ excretion (Mus musculus [9]): 3.5 m equiv kg-1
- Na+ excretion (Mus musculus [12]): 2.8 m equiv kg-1
- Na+ excretion (Canis familiaris [14]): 0.62 m equiv kg-1
Structure (SMILES): O=C(O)C1Cc2cc3c(-c4ccccc4F)noc3c(Cl)c2O1 (stereo in doubt; 30) [listing 1 of 2 here]

- Na+ excretion (Mus musculus [17]): 5.9 mequiv/kg
- Na+ excretion (Mus musculus [18]): 3.2 mequiv/kg
- Na+ excretion (Mus musculus [19]): 2.9 mequiv/kg
Structure (SMILES): C=C(CC)C(=O)c1ccc(OCC(=O)O)c(Cl)c1Cl [ETHACRYNIC ACID]

- Na+ excretion (Mus musculus [7]): 7.9 m equiv kg-1
- Excretion (Canis familiaris [8]): 0.7 mg/kg
- Na+ excretion (Mus musculus [9]): 11.5 m equiv kg-1
- Excretion [10]: 4.03 mg/kg
- Na+ excretion (Mus musculus [12]): 3.7 m equiv kg-1
- Na+ excretion (Canis familiaris [14]): 5.23 m equiv kg-1
Structure (SMILES): NS(=O)(=O)c1cc(C(=O)O)c(NCc2ccco2)cc1Cl [FUROSEMIDE]
- ED6 (Mus musculus [1]): 5 mg/kg
- ED2 (Rattus norvegicus [5]): 9.5 mg/kg
- ED5 (Canis familiaris [3]): 3.5 mg/kg

- Na+ excretion (Mus musculus [20]): 6.7 m equiv kg-1
- Na+ excretion (Mus musculus [21]): 4.5 m equiv kg-1
Structure (SMILES): NS(=O)(=O)c1cc2c(cc1Cl)NCNS2(=O)=O [HYDROCHLOROTHIAZIDE]

- Na+ excretion (Canis familiaris [22]): 1.44 m equiv kg-1
- Na+ excretion (Mus musculus [23]): 12.6 m equiv kg-1
- Excretion [10]: 9.53 mg/kg
- Na+ excretion (Mus musculus [24]): 8 m equiv kg-1
- Na+ excretion (Mus musculus [19]): 4 m equiv kg-1
- Excretion (Canis familiaris [25]): 0.71 mg/kg
Structure (SMILES): CC1(c2ccccc2)Cc2cc(OCC(=O)O)c(Cl)c(Cl)c2C1=O (configuration not stated) [INDACRINONE]
- ED6 (Mus musculus [1]): 4.4 mg/kg
- ED2 (Rattus norvegicus [5]): 5.2 mg/kg
- ED5 (Canis familiaris [3]): 7.64 mg/kg
